Activity calls are given as the source filed them.
Columns and labels:
[1] = biological target: T1, Mu-type opioid receptor (Homo sapiens, UniProt P35372); assay: Agonist activity at human MOR expressed in HEK-293T cells assessed as inhibition of forskolin-stimulated cAMP accumulation incubated for 30 mins by Glo-sensor cAMP assay relative to DAMGO; assay type: functional, cell-based; conditions: HEK293T
How it was run: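 HEK293T cells transiently co-transfected with human MOR and a luciferase-based cAMP biosensor. Gαi-mediated cAMP inhibition read by luminescence. […] EC50 given as pEC50 ± SEM, triplicate runs.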

[2] = biological target: T1, Mu-type opioid receptor; assay: Agonist activity at human MOR receptor expressed in HTLA cells co-expressing TEV-fused-beta-arrestin2 assessed as induction of beta-arrestin2 recruitment by Tango assay relative to DAMGO; assay type: functional, cell-based
How it was run: (§1)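 HTLA cells expressing TEV-fused β-arrestin2 transiently transfected with a human MOR Tango construct. β-arrestin2 recruitment measured. […] Mean pEC50 ± SEM and Emax% ± SEM from triplicate runs.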

[3] = biological target: T1, Mu-type opioid receptor; assay: Agonist activity at human MOR expressed in HEK293T cells assessed as inhibition of forskolin-stimulated cAMP accumulation incubated for 30 mins by Glo-sensor cAMP assay; assay type: functional, cell-based
How it was run: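 HEK293T cells transiently co-transfected with human MOR and a luciferase-based cAMP biosensor. Gαi-mediated cAMP inhibition read by luminescence. EC50 given as pEC50 ± SEM, triplicate runs.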

[4] = biological target: T1, Mu-type opioid receptor; assay: Agonist activity at human MOR receptor expressed in HTLA cells co-expressing TEV-fused-beta-arrestin2 assessed as induction of beta-arrestin2 recruitment by Tango assay; assay type: functional, cell-based; how it was run: as §1
[5] = biological target: T1, Mu-type opioid receptor; assay: Agonist activity at human MOR expressed in CHO-K1 cells co-expressing beta-arrestin2 assessed as beta-arrestin2 EFC recruitment measured after 90 mins by PathHunter assay; assay type: functional, cell-based
How it was run: (§2)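 CHO-K1 cells stably expressing human μOR grown to confluency and seeded overnight at 37 °C, 5% CO2. 5× dilution series of compound in Opti-MEM added for 90 min at 37 °C. Detection reagent then added for 60 min at room temperature in the dark, and chemiluminescence read.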

[6] = biological target: T1, Mu-type opioid receptor; assay: Agonist activity at human MOR expressed in CHO-K1 cells co-expressing beta-arrestin2 assessed as beta-arrestin2 EFC recruitment measured after 90 mins by PathHunter assay relative to control; assay type: functional, cell-based; how it was run: as §2
[7] = biological target: T1, Mu-type opioid receptor; assay: Displacement of [3H]-DAMGO from mu opioid receptor (unknown origin) expressed in CHO cells at 10 uM; assay type: cell-based
[8] = biological target: T1, Mu-type opioid receptor; assay: Partial agonist activity at human MOR expressed in HEK293T cells co-expressing Galpha-RLuc8:Gbeta:Ggamma-GFP2 assessed as maximal Gi-1 activation measured after 15 mins by BRET assay relative to control; assay type: functional, cell-based; conditions: filed as partial agonist
[9] = biological target: GABA-A receptor; anion channel (Rattus norvegicus) (UniProt O09028+P15431+P18506+P18508+P19969+P20236+P23574+P23576+P28471+P28473+P30191+P62813+P63079+P63138+Q91ZM7+Q9ES14); assay: Partial agonist activity at GABAA receptor in rat brain slice assessed as induction of receptor-mediated inhibitory postsynaptic current at 10 uM by Whole cell electrophysiology; assay type: tissue-based; conditions: filed as partial agonist
How it was run: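 Horizontal VTA slices (200 μm) from male Sprague–Dawley rats. Whole-cell voltage clamp at −70 mV, 33 °C, KCl internal. GABAA IPSCs isolated with 10 μM DNQX and evoked by paired pulses every 10 s. Drug (10 μM) bath applied. Mean IPSC amplitude at minutes 4–7 of drug compared with the 4 min baseline.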

[10] = biological target: Voltage-dependent L-type calcium channel subunit alpha-1C (Rattus norvegicus, UniProt P22002); assay: Displacement of [3H]Diltiazem from Cav1.2 in rat brain at 10 uM incubated for 120 mins by radiometric scintillation counting analysis; assay type: tissue-based; conditions: 2 h
[11] = Toxicity in C57BL/6 mouse model assessed as hyperlocomotion at 15 times of ED50 for antinociceptive effect; conditions: in vivo
How it was run: (§3)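 Mice habituated 60 min in sealed CLAMS cages, dosed sc, and confined 5 min later. Respiration rate measured by pressure transducer and ambulation by infrared beam breaks, every 20 min. […] Expressed as % vehicle. Two-way ANOVA with Dunnett's test.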

[12] = biological target: T1, Mu-type opioid receptor; assay: Partial agonist activity at human MOR expressed in HEK293T cells co-expressing Galpha-RLuc8:Gbeta:Ggamma-GFP2 assessed as Galpha-i/o activation measured after TRUPATH assay; assay type: functional, cell-based; conditions: filed as partial agonist
[13] = biological target: Mu-type opioid receptor (Mus musculus) (UniProt P42866); assay: Partial agonist activity at mouse MOR expressed in HEK293T cells assessed as Nb33 recruitment by BRET assay relative to control; assay type: functional, cell-based
How it was run: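 HEK293T cells transfected with murine MOR-NanoLuc (1 μg) and Nb33-Venus (4 μg) using PEI and used 48 h later. Cells in PBS given coelenterazine H (5 μM), ligand added at 5 min, BRET read 10 min later. Three-parameter fit; ≥3 independent trials in triplicate.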

[14] = tested on: Mus musculus; assay: Antinociceptive activity in sc dosed C57BL/6 mouse model assessed as increase in tail withdrawal latency measured at 20 mins by […] withdrawal assay; assay type: functional; conditions: C57BL/6, sc
How it was run: (§4)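 C57BL/6J mice given compound sc or po. 55 °C warm-water tail withdrawal with baseline latency taken first, then measured every 10 min, 15 s cutoff. % antinociception = 100 × (test − baseline)/(15 − baseline). sc doses 1, 3, 10 mg/kg (n = 8). po dose 10 mg/kg (n = 13). ED50 with 95% CI.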

[15] = tested on: Mus musculus; assay: Antinociceptive activity in sc dosed C57BL/6 MOR knock out mouse model assessed as increase in tail withdrawal latency measured at 20 mins by radiant heat withdrawal assay; assay type: functional, organism-based
[16] = tested on: Mus musculus; assay: Antinociceptive activity in C57BL/6 mouse model assessed as measuring increase in tail withdrawal latency at 10 mg/kg, po at 55 degC measured at 30 mins peak time point by […] withdrawal assay; assay type: functional; conditions: 0.5 h; how it was run: as §4
[17] = Toxicity in C57BL/6 mouse model assessed as conditioned place preference at 15 mg/kg, sc; assay type: organism-based; conditions: in vivo
How it was run: (§5)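 Counterbalanced two-compartment place conditioning in C57BL/6J mice. […] Time on drug-paired side over a 20 min test compared with preconditioning by Welch-corrected t test.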

[18] = Toxicity in C57BL/6 mouse model assessed as conditioned place aversion at 15 mg/kg, sc; assay type: organism-based; conditions: in vivo; how it was run: as §5
[19] = Toxicity in C57BL/6 mouse model assessed as conditioned place preference at 10 mg/kg, IP; assay type: organism-based; conditions: in vivo; how it was run: as §5
[20] = Toxicity in C57BL/6 mouse model assessed as charcoal distance travel at 15 mg/kg, sc measured after 3 hrs by gastrointestinal transit assay (reference value: 29.5 +/- 1 cm); assay type: organism-based; conditions: in vivo
[21] = Toxicity in C57BL/6 mouse model assessed as respiratory depression at 15 times of ED50 for antinociceptive effect; conditions: in vivo; how it was run: as §3
[22] = tested on: Mus musculus; assay: Antinociceptive activity in C57BL/6 mouse model assessed as measuring increase in tail withdrawal latency at 10 mg/kg, sc at 55 degC measured at 20 mins peak time point by […] withdrawal assay; assay type: functional; how it was run: as §4

T1 sequence (P35372 whole entry): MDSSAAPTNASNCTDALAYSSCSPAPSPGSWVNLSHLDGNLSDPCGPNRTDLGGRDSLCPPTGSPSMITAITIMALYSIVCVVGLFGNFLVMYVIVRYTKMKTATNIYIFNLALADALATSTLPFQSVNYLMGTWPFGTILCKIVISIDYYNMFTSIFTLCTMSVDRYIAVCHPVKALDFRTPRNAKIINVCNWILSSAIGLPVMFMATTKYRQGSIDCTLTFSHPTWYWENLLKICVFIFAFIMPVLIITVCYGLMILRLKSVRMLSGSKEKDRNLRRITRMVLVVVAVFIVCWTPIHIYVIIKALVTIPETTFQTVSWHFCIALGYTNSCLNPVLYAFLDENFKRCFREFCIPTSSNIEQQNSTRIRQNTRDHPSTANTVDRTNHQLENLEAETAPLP
Chain of Mu-type opioid receptor (Mus musculus) (P42866 whole entry): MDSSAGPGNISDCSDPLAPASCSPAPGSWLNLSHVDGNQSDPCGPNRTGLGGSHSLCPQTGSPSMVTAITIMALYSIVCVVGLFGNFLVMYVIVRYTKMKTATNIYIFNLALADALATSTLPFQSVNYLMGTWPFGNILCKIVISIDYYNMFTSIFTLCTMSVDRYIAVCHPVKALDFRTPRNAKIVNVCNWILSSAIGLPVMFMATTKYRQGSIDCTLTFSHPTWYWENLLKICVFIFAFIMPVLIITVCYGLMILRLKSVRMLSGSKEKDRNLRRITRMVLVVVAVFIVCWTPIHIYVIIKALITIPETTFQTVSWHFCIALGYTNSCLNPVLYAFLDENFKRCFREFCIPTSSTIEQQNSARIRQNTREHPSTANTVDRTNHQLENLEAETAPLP
Chain of Voltage-dependent L-type calcium channel subunit alpha-1C (P22002 whole entry): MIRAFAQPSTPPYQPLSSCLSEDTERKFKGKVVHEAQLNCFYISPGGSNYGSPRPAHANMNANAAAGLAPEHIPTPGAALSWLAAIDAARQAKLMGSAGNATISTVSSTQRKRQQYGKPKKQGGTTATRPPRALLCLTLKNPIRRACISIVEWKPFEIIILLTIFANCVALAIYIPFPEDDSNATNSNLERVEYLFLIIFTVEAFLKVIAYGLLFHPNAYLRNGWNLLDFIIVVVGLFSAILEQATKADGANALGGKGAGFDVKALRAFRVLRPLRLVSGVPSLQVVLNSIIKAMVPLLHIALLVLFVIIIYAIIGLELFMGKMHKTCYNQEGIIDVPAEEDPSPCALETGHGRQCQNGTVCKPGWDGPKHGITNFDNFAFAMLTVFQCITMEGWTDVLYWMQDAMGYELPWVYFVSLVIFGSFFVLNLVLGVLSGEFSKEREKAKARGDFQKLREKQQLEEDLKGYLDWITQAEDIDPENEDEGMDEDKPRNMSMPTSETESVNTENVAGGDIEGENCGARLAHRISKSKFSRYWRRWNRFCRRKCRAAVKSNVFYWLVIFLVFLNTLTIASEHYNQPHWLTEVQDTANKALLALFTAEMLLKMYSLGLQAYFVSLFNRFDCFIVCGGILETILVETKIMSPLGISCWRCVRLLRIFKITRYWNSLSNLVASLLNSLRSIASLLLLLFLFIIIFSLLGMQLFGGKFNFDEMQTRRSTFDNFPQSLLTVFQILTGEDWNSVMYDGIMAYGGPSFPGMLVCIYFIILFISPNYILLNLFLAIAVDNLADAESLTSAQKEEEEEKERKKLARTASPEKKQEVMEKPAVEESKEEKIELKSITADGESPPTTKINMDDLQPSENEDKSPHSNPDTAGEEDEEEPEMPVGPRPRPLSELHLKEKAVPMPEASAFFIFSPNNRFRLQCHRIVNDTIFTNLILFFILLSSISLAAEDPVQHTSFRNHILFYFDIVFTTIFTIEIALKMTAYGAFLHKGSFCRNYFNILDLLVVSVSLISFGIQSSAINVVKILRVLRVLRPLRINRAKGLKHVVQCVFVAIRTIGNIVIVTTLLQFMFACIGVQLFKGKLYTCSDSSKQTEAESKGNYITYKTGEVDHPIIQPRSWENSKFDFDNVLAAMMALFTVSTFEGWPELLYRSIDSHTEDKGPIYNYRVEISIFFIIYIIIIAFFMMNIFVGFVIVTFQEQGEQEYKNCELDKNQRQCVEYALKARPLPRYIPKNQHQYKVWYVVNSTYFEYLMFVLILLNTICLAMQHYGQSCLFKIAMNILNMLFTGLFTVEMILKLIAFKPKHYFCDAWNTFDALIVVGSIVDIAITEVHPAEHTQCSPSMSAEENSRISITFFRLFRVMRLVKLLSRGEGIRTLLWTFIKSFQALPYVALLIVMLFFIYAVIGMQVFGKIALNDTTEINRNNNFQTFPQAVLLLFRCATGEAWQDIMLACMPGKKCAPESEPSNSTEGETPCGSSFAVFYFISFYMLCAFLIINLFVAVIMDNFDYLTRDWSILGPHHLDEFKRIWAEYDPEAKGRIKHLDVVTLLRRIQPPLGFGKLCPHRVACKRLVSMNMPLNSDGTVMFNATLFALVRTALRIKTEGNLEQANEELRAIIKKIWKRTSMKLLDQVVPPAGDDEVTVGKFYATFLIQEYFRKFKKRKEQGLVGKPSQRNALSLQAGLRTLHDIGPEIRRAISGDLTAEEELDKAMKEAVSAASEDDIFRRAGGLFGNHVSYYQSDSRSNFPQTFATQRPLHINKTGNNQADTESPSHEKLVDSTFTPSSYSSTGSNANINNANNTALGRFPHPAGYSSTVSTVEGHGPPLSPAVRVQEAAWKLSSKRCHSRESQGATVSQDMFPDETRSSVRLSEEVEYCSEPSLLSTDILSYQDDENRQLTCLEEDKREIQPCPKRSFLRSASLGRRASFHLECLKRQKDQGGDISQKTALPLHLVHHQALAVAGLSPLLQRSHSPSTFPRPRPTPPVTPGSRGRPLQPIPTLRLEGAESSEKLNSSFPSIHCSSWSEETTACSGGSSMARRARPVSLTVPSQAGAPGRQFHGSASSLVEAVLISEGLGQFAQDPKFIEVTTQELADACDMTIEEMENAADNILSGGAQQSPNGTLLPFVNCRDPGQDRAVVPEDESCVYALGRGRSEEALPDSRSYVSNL

Q: What does the source list for `CC[C@@H]1CN2CCc3c([nH]c4cccc(OC)c34)[C@@H]2C[C@@H]1/C(=C\OC)C(=O)OC`?
A: Emax ([1]; filed as agonist): 84.7%; Emax ([2]; HTLA230): < 20%

Q: With `CC[C@@H]1CN2CC[C@@]3(O)C(=Nc4ccc(-c5ccoc5)c(OC)c43)[C@@H]2C[C@@H]1/C(=C\OC)C(=O)OC` as the molecule, how does the EC50 [3] read?
A: 535 nM

Q: And the Emax ([1]; filed as agonist)?
A: 100%

Q: And the EC50 [4]?
A: 8040 nM

Q: What about the Emax ([2]; HTLA230) of the same molecule?
A: 31.3%

Q: With `CC[C@@H]1CN2CCc3c([nH]c4c(-c5ccccc5)ccc(OC)c34)[C@@H]2C[C@@H]1/C(=C\OC)C(=O)OC` as the molecule, how does the EC50 [3] read?
A: 1110 nM

Q: And the Emax ([1]; filed as agonist)?
A: 50.4%

Q: What about the Emax ([2]; HTLA230) of the same molecule?
A: < 20%

Q: Which results are given for `CC[C@@H]1CN2CCc3c([nH]c4cccc(C)c34)[C@@H]2C[C@@H]1/C(=C\OC)C(=O)OC`?
A: EC50 [3]: 82.9 nM; Emax ([1]; filed as agonist): 97.1%; Emax ([2]; HTLA230): < 20%

Q: For `CC[C@@H]1CN2CCc3c([nH]c4ccc(C)c(OC)c34)[C@@H]2C[C@@H]1/C(=C\OC)C(=O)OC`, which EC50 [3] is on record?
A: 370 nM

Q: And the Emax ([1]; filed as agonist)?
A: 96.5%

Q: And the Emax ([2]; HTLA230)?
A: < 20%

Q: With `CC[C@@H]1CN2CCc3c([nH]c4cccc(-c5ccccc5)c34)[C@@H]2C[C@@H]1/C(=C\OC)C(=O)OC` as the molecule, how does the EC50 [3] read?
A: 83.2 nM

Q: And the Emax ([1]; filed as agonist)?
A: 46.1%

Q: What about the Emax ([2]; HTLA230) of the same molecule?
A: < 20%

Q: What does the source list for `CC[C@@H]1CN2CC[C@@]3(O)C(=Nc4cccc(OC)c43)[C@@H]2C[C@@H]1/C(=C\OC)C(=O)OC`?
A: Emax ([1]; filed as agonist): 95.5%; Emax ([2]; HTLA230): < 20%

Q: With `CC[C@@H]1CN2CC[C@@]3(O)C(=Nc4cccc(-c5ccoc5)c43)[C@@H]2C[C@@H]1/C(=C\OC)C(=O)OC` as the molecule, how does the EC50 [3] read?
A: 7.25 nM

Q: And the Emax ([1]; filed as partial agonist)?
A: 106%

Q: And the EC50 [4]?
A: 11000 nM

Q: And the Emax ([2]; HTLA230, filed as partial agonist)?
A: 45%

Q: What about the Emax [5] of the same molecule?
A: 31%

Q: What about the Emax [6] of the same molecule?
A: < 20%

Q: And the Ki [7]?
A: 6 nM

Q: And the Emax [8]?
A: 60%

Q: And the Activity [9]?
A: Active

Q: And the Activity [10]?
A: Active

Q: And the Activity [11]?
A: Non-Toxic

Q: And the Activity [12]?
A: Active

Q: What about the Emax [13] of the same molecule?
A: 20%

Q: What about the ED50 [14] of the same molecule?
A: 3.05 mg/kg

Q: And the Activity [15]?
A: Active

Q: And the MPE [16]?
A: 87%

Q: What about the Activity [17] of the same molecule?
A: Non-Toxic

Q: What about the Activity [18] of the same molecule?
A: Non-Toxic

Q: What about the Activity [19] of the same molecule?
A: Toxic

Q: What about the Activity [20] of the same molecule?
A: 30.8 cm

Q: And the Activity [21]?
A: Non-Toxic

Q: What about the MPE [22] of the same molecule?
A: 100%

Q: With `CN1CC[C@]23c4c5ccc(O)c4O[C@H]2[C@@H](O)C=C[C@H]3[C@H]1C5` [MORPHINE] as the molecule, how does the Activity [19] read?
A: Toxic

Q: And the Activity [20]?
A: 5.07 cm

Q: Which EC50 [3] does the source give for `CC[C@@H]1CN2CCc3c([nH]c4cccc(-c5ccoc5)c34)[C@@H]2C[C@@H]1/C(=C\OC)C(=O)OC` here?
A: 93.7 nM

Q: What about the Emax ([1]; filed as agonist) of the same molecule?
A: 70.2%

Q: And the Emax ([2]; HTLA230)?
A: < 20%

From ChEMBL document CHEMBL5030540 (J Med Chem, 2021)
